A number with no mark means an inactive call. Activity calls are given as the source filed them.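 The calls were made as follows, unless noted: active = fluorescence slope after compound addition differing from the mean of all tested samples at 99.7% confidence, mostly higher but some lower; inactive = the rest.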

Consider 39 compounds from PubChem BioAssay.

Chain of Voltage-gated potassium channel subunit beta-2 (Rattus norvegicus) (P62483 whole entry, looked up): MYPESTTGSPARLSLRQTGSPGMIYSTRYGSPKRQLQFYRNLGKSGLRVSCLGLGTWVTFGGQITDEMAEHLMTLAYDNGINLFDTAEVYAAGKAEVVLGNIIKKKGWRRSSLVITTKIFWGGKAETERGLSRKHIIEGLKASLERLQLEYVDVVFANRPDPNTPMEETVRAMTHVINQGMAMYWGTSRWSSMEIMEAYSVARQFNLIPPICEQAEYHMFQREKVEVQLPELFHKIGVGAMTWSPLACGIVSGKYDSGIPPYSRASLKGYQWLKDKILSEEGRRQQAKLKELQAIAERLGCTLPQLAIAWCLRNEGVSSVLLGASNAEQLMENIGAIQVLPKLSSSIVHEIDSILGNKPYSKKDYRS
Chain of Muscarinic acetylcholine receptor M4 (Homo sapiens) (P08173 whole entry, looked up): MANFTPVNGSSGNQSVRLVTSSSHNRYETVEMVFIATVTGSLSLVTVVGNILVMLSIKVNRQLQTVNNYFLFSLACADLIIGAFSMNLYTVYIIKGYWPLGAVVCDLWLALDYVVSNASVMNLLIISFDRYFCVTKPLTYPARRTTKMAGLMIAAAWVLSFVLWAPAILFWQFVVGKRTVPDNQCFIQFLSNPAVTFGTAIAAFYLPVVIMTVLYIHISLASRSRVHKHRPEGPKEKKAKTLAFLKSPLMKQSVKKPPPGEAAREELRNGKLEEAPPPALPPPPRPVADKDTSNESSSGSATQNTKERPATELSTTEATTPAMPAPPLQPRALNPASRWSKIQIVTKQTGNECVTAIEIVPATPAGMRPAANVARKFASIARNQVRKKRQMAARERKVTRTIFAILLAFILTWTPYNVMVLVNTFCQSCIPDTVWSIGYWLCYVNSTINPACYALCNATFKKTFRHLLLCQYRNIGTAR

One test has as its target Voltage-gated potassium channel subunit beta-2 (Rattus norvegicus) (UniProt P62483). The test is described as follows: KvBeta positive modulators, primary screen, biochemical, NADPH fluorescence (AID 623;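 active = NADPH fluorescence slope more negative than the mean of all samples by about 3 SD, 99.7% confidence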;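 also: fluorescence intensity change per second fitted from 20 to 320 s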). Particulars: Recombinant KvBeta, NADPH fluorescence decrease slope, 10 min; at 10 µM; active compounds read low.
On to `Cn1c(COc2ccccc2)nnc1SCC(=O)Nc1ccc(N2CCOCC2)c(Cl)c1`, for which the NADPH fluorescence slope is -6.6e-05.

With `O=C(CSc1nnc(Cc2ccccc2)n1C1CCCCC1)N1CCOCC1`, the NADPH fluorescence slope is 5e-05.

Take `C1=CC2CC1CC2CN1CCN(c2ccccc2)CC1` (stereo not drawn): the NADPH fluorescence slope was -2.1e-05.

`COc1ccc(-c2nnc(SCC#N)o2)cc1`: the NADPH fluorescence slope is -2.6e-05.

Take `CC(=O)Nc1ccc(N2CCN(Cc3ccccc3F)CC2)cc1`: the NADPH fluorescence slope was -3.8e-05.

For the compound `O=C1C2C3C=CC(C3)C2C(=O)N1CNc1ccc(O)cc1` (stereo not drawn), the NADPH fluorescence slope was 2.6e-05.

As to `COc1cc2c(cc1OC)-c1cc(OCc3cccnc3)nc(=O)n1CC2`, the NADPH fluorescence slope was -1.1e-05.

For the compound `Cc1cc2ncn(C(=O)N3CCOCC3)c2cc1C`, the NADPH fluorescence slope was -3.6e-05.

For the compound `COc1ccccc1N1CCN(C(=O)CCNS(=O)(=O)c2ccc3c(c2)CCC(=O)N3)CC1`, the NADPH fluorescence slope is -1.7e-05.

For `CCOC(=O)c1cc(C)n(CCCN2CCOCC2)c1C`, the NADPH fluorescence slope was 1.5e-05.

Consider `CCCc1cc(=O)n2[nH]c(-c3ccc(Br)cc3)cc2n1`, for which the NADPH fluorescence slope was -2.2e-05.

With `CCCC1C(C#N)=C(N)Oc2n[nH]c(C(C)(C)C)c21` (stereo not drawn), the NADPH fluorescence slope was -3.1e-05.

`CCOC(=O)CSc1nnc(-c2cccnc2)n1Cc1ccccc1`: the NADPH fluorescence slope is 1.1e-05.

Consider `CCOc1ccccc1C(=O)NCCC(=O)O`, for which the NADPH fluorescence slope is -0.00026.

Consider `CC(C(=O)Nc1ccccc1-c1ccccc1)N1CCN(C(=O)c2ccco2)CC1` (stereo not drawn), for which the NADPH fluorescence slope is 1.3e-05.

Consider `CC(C)(C)n1ncc2c(=O)n(CC(=O)NCc3ccco3)cnc21`, for which the NADPH fluorescence slope is 3.5e-06.

Take `CCn1c(=O)cc(OCC(=O)Nc2cc(C)ccn2)c2ccccc21`: the NADPH fluorescence slope is -5.7e-06.

Turning to `COc1ccc(CN2CC(C(=O)NCCCOC(C)C)CC2=O)cc1` (stereo not drawn), the NADPH fluorescence slope is -6.3e-05.

For `CCOC(=O)C1=C(CC)Nc2ccccc2N=C1NC(=O)Cn1cnc2ccccc2c1=O`, the NADPH fluorescence slope is -4.1e-05.

For the compound `Cc1ccc(-n2ncc3c(=O)n(CC(=O)NC4CCCCC4)cnc32)cc1C`, the NADPH fluorescence slope was 2.2e-05.

As to `N#Cc1c(/N=C/c2ccco2)sc2c1CCC2`, the NADPH fluorescence slope is -0.000202.

As for `O=C(C1CCN(S(=O)(=O)Cc2ccccc2)CC1)N1CCN(c2ncccn2)CC1`, the NADPH fluorescence slope is -0.000431.

`COc1cccc(-c2nc(-c3ccc(NC(=O)Cc4ccccc4OC)cc3)no2)c1`: the NADPH fluorescence slope was -1.4e-06.

For `O=C(COc1ccc(Cl)cc1)Nc1nc(-c2cccs2)cs1`, the NADPH fluorescence slope was 2.5e-05.

For `COCCNC(=O)CN(C)S(=O)(=O)c1ccc2c(c1)OCCO2`, the NADPH fluorescence slope is 1.9e-05.

With `O=C(Cn1c(=O)n(Cc2ccc3c(c2)OCO3)c(=O)c2ccccc21)N1CCCc2ccccc21`, the NADPH fluorescence slope was -6.4e-06.

For the compound `NC(=O)CSc1nnc(-c2ccc(O)cc2)n1Cc1ccco1`, the NADPH fluorescence slope was -4.4e-05.

On to `COC(=O)Cc1[nH]nc2c1C(C1C=CCCC1)C(C#N)=C(N)O2` (stereo not drawn), for which the NADPH fluorescence slope is 2.6e-05.

In the case of `N#Cc1c(-c2ccccc2)nc(SCc2nc(N)nc(N3CCCCC3)n2)[nH]c1=O`, the NADPH fluorescence slope was 0.000117.

As for `CCn1c(SCC(=O)NCc2ccco2)nc2c(c1=O)SC(C)C2` (stereo not drawn), the NADPH fluorescence slope is -0.000131.

As to `CCn1c(C)nc2cc(C(=O)OC(C(F)(F)C(F)F)C(F)(F)C(F)F)ccc21`, the NADPH fluorescence slope is -2.6e-05.

On to `O=C(CCN1CCN(CCO)CC1)Nc1ccc(OCc2ccccc2)cc1`, for which the NADPH fluorescence slope was -2.1e-05.

As for `COc1ccc2c(c1)CCc1c(C(=O)N3CC4(C)CC3CC(C)(C)C4)noc1-2` (stereo not drawn), the NADPH fluorescence slope was -1.4e-05.

In the case of `Cc1cc(NC(=O)CCC(=O)N(CC2CCCO2)C(C(=O)NC2CCCC2)c2ccccc2C)no1` (stereo not drawn), the NADPH fluorescence slope was -5.7e-05.

Take `COc1ccc2c(c1)CCc1c(C(=O)NCc3cccnc3)noc1-2`: the NADPH fluorescence slope was -0.000203.

Consider `O=C(Nc1c(-c2ccccc2)nc2ccccn12)c1ccco1`, for which the NADPH fluorescence slope is 4.7e-05.

Consider `O=C(CCCC(=O)N(CC(=O)NC1CCCCC1)Cc1ccc2c(c1)OCO2)Nc1ccccn1`, for which the NADPH fluorescence slope was 3.7e-05.

For `CCOC(=O)N1CCN(C(=O)C2c3cc(OC)c(OC)cc3C(=O)N3CCc4ccccc4C23)CC1` (stereo not drawn), the NADPH fluorescence slope is 4.3e-05.

`COC(=O)Cc1csc(N)n1`: the NADPH fluorescence slope was 2.5e-05.

The target of another test is Muscarinic acetylcholine receptor M4 (Homo sapiens) (UniProt P08173). The test is described as follows: compounds altering M4/GIRK thallium flux, either direction, primary screen, M4 allosteric agonist project, cell-based, HEK293 M4/GIRK, BTC-AM (AID 625).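 Also: thallium influx through GIRK channels coupled to M4 in HEK293 cells with BTC-AM dye.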 Particulars: at 10 µM, actives lie on both sides. In outline:
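System: HEK293 cells with M4 receptor and GIRK channels | Incubation: Cells overnight at 37 °C, BTC-AM loading 1 h, reads 2 min total | Technique: Kinetic BTC-AM fluorescence sampled at 1 Hz, 10 s pre-addition baseline | Measure: Post-addition slope, 15–24 s, of baseline-normalized fluorescence | Control set: Carbachol positive, DMSO negative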
Turning to `Cn1c(COc2ccccc2)nnc1SCC(=O)Nc1ccc(N2CCOCC2)c(Cl)c1`, the fluorescence slope was 0.00548.

`O=C(CSc1nnc(Cc2ccccc2)n1C1CCCCC1)N1CCOCC1`: the fluorescence slope is 0.00611.

As to `C1=CC2CC1CC2CN1CCN(c2ccccc2)CC1` (stereo not drawn), the fluorescence slope was 0.00448.

In the case of `COc1ccc(-c2nnc(SCC#N)o2)cc1`, the fluorescence slope is 0.00472.

Take `CC(=O)Nc1ccc(N2CCN(Cc3ccccc3F)CC2)cc1`: the fluorescence slope was 0.0111.

Regarding `O=C1C2C3C=CC(C3)C2C(=O)N1CNc1ccc(O)cc1` (stereo not drawn), the fluorescence slope is 0.00588.

Turning to `COc1cc2c(cc1OC)-c1cc(OCc3cccnc3)nc(=O)n1CC2`, the fluorescence slope is 0.00535.

With `Cc1cc2ncn(C(=O)N3CCOCC3)c2cc1C`, the fluorescence slope was 0.00619.

Turning to `COc1ccccc1N1CCN(C(=O)CCNS(=O)(=O)c2ccc3c(c2)CCC(=O)N3)CC1`, the fluorescence slope is 0.00579.

On to `CCOC(=O)c1cc(C)n(CCCN2CCOCC2)c1C`, for which the fluorescence slope is 0.00505.

Turning to `CCCc1cc(=O)n2[nH]c(-c3ccc(Br)cc3)cc2n1`, the fluorescence slope is 0.00575.

For `CCCC1C(C#N)=C(N)Oc2n[nH]c(C(C)(C)C)c21` (stereo not drawn), the fluorescence slope is 0.00609.

`CCOC(=O)CSc1nnc(-c2cccnc2)n1Cc1ccccc1`: the fluorescence slope was 0.00573.

Take `CCOc1ccccc1C(=O)NCCC(=O)O`: the fluorescence slope is 0.00473.

`CC(C(=O)Nc1ccccc1-c1ccccc1)N1CCN(C(=O)c2ccco2)CC1` (stereo not drawn): the fluorescence slope was 0.00807.

As to `CC(C)(C)n1ncc2c(=O)n(CC(=O)NCc3ccco3)cnc21`, the fluorescence slope was 0.00566.

In the case of `CCn1c(=O)cc(OCC(=O)Nc2cc(C)ccn2)c2ccccc21`, the fluorescence slope is 0.00495.

Consider `COc1ccc(CN2CC(C(=O)NCCCOC(C)C)CC2=O)cc1` (stereo not drawn), for which the fluorescence slope was 0.00604.

On to `CCOC(=O)C1=C(CC)Nc2ccccc2N=C1NC(=O)Cn1cnc2ccccc2c1=O`, for which the fluorescence slope was 0.00608.

In the case of `Cc1ccc(-n2ncc3c(=O)n(CC(=O)NC4CCCCC4)cnc32)cc1C`, the fluorescence slope is 0.00615.

On to `N#Cc1c(/N=C/c2ccco2)sc2c1CCC2`, for which the fluorescence slope is 0.00356.

For `O=C(C1CCN(S(=O)(=O)Cc2ccccc2)CC1)N1CCN(c2ncccn2)CC1`, the fluorescence slope is 0.00525.

With `COc1cccc(-c2nc(-c3ccc(NC(=O)Cc4ccccc4OC)cc3)no2)c1`, the fluorescence slope is 0.0119 (active).

Take `O=C(COc1ccc(Cl)cc1)Nc1nc(-c2cccs2)cs1`: the fluorescence slope was 0.00605.

As for `COCCNC(=O)CN(C)S(=O)(=O)c1ccc2c(c1)OCCO2`, the fluorescence slope is 0.00472.

Take `O=C(Cn1c(=O)n(Cc2ccc3c(c2)OCO3)c(=O)c2ccccc21)N1CCCc2ccccc21`: the fluorescence slope was 0.00433.

As for `NC(=O)CSc1nnc(-c2ccc(O)cc2)n1Cc1ccco1`, the fluorescence slope was 0.00558.

As to `COC(=O)Cc1[nH]nc2c1C(C1C=CCCC1)C(C#N)=C(N)O2` (stereo not drawn), the fluorescence slope was 0.00509.

Take `N#Cc1c(-c2ccccc2)nc(SCc2nc(N)nc(N3CCCCC3)n2)[nH]c1=O`: the fluorescence slope is 0.00582.

For the compound `CCn1c(SCC(=O)NCc2ccco2)nc2c(c1=O)SC(C)C2` (stereo not drawn), the fluorescence slope was 0.0058.

Take `CCn1c(C)nc2cc(C(=O)OC(C(F)(F)C(F)F)C(F)(F)C(F)F)ccc21`: the fluorescence slope is 0.00666.

`O=C(CCN1CCN(CCO)CC1)Nc1ccc(OCc2ccccc2)cc1`: the fluorescence slope is 0.00748.

Turning to `COc1ccc2c(c1)CCc1c(C(=O)N3CC4(C)CC3CC(C)(C)C4)noc1-2` (stereo not drawn), the fluorescence slope was 0.00924.

On to `Cc1cc(NC(=O)CCC(=O)N(CC2CCCO2)C(C(=O)NC2CCCC2)c2ccccc2C)no1` (stereo not drawn), for which the fluorescence slope was 0.00469.

As for `COc1ccc2c(c1)CCc1c(C(=O)NCc3cccnc3)noc1-2`, the fluorescence slope is 0.00462.

Regarding `O=C(Nc1c(-c2ccccc2)nc2ccccn12)c1ccco1`, the fluorescence slope was 0.00475.

Take `O=C(CCCC(=O)N(CC(=O)NC1CCCCC1)Cc1ccc2c(c1)OCO2)Nc1ccccn1`: the fluorescence slope was 0.00636.

With `CCOC(=O)N1CCN(C(=O)C2c3cc(OC)c(OC)cc3C(=O)N3CCc4ccccc4C23)CC1` (stereo not drawn), the fluorescence slope is 0.00684.

On to `COC(=O)Cc1csc(N)n1`, for which the fluorescence slope is 0.00536.
